According to article PMC6643050 (Lipids, 2018):
Values joined by “and” are separate entries in the source; they are usually repeats but may differ in a detail not shown here. Identical values can stand only once.

Columns and labels:
Δ^1–28 L-PGDS [1] = molecular target: T1, Δ^1–28 L-PGDS (Homo sapiens, UniProt P41222); assay: Fluorescence displacement binding assay; conditions: for Binding to Δ^1–28 L-PGDS, DAUDA displacement: DAUDA probe
T1 sequence (P41222 29-190): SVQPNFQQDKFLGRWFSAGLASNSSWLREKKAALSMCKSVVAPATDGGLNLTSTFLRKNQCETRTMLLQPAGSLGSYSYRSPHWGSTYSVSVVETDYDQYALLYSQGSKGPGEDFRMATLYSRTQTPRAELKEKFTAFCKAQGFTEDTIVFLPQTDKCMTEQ

Δ^1–28 L-PGDS [2] = molecular target: T1, Δ^1–28 L-PGDS; assay: Intrinsic tryptophan fluorescence quenching assay; type: binding; conditions: compound 20 μM, L-PGDS 1.5 μM, pH 8.0; mean ± SE
Method in brief: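 Recombinant human Δ1–28 L-PGDS, delipidated on hydroxypropyl-beaded dextran (1 h, 37 °C), used at 1.5 μM in 5 mM Tris–HCl pH 8.0. Test compound (2 mM DMSO stock) added at 20 μM final; equilibrated 30 min at 25 °C. Tryptophan fluorescence read at ex/em 282/340 nm and corrected for nonspecific effects with N-acetyl-L-tryptophanamide (1.5 μM). Reported relative to vehicle; ≥3 independent assays.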

Δ^1–28 L-PGDS [3] = molecular target: T1, Δ^1–28 L-PGDS; assay: Determination of fluorescent probe binding affinity
L-PGDS = conditions: known high-affinity L-PGDS ligand; ref Breustedt et al., 2006; cited from earlier work
[4] = DAUDA (500 nM) displacement, L-PGDS 3 μM, pH 7.6, 25 °C, mean ± SE
[5] = Ki, DAUDA (500 nM) displacement, L-PGDS 3 μM, pH 7.6, 25 °C, mean ± SE

In the case of `CCCCCc1cc(O)c2c(c1)OC(C)(C)[C@@H]1CCC(C)=C[C@@H]21` [THC, Δ^9-tetrahydrocannabinol], the Ki (Δ^1–28 L-PGDS [1]; [4]) is reported as 175 ± 26 µM and the “Quenching (%), fluorescence reduction relative to vehicle-treated Δ^1–28 L-PGDS” value (Δ^1–28 L-PGDS [2]) is reported as 14.0 ± 2.2%.

With “prostaglandin E2-glyceryl ester [PGE2-GE]” the Ki (Δ^1–28 L-PGDS [1]; [4]) was 11.2 ± 1.2 µM and the “Quenching (%), fluorescence reduction relative to vehicle-treated Δ^1–28 L-PGDS” value (Δ^1–28 L-PGDS [2]) was 15.1 ± 1.7%.

With `CCCCCCCCCCCCCCCC(=O)NCCO` [PEA, palmitoylethanolamide] the “Binding to Δ^1–28 L-PGDS, DAUDA displacement” value (“Binding to Δ^1–28 L-PGDS” for short) (Δ^1–28 L-PGDS [1]) was “did not display any appreciable binding”, the Ki (Δ^1–28 L-PGDS [1]; [5]) was > 200 µM and the “Quenching (%), fluorescence reduction relative to vehicle-treated Δ^1–28 L-PGDS” value (Δ^1–28 L-PGDS [2]) was 1.3 ± 4.7%.

In the case of `CCCCCCCC/C=C\CCCCCCCC(N)=O` [Oleamide], the Ki (Δ^1–28 L-PGDS [1]; [5]) is reported as > 200 µM and the “Quenching (%), fluorescence reduction relative to vehicle-treated Δ^1–28 L-PGDS” value (Δ^1–28 L-PGDS [2]) is reported as 3.6 ± 2.0%.

For `CCCCC/C=C\C/C=C\C/C=C\C/C=C\CCCC(=O)NCCO` [AEA, N-arachidonoylethanolamine], the “Affinity for Δ^1–28 L-PGDS, ANS displacement” value (Δ^1–28 L-PGDS [1]; ANS probe (500 nM)) was “lack of affinity”, the “Binding to Δ^1–28 L-PGDS” value (Δ^1–28 L-PGDS [1]) was “did not bind” and the Ki (Δ^1–28 L-PGDS [1]; [5]) was > 200 µM. The “Quenching (%), fluorescence reduction relative to vehicle-treated Δ^1–28 L-PGDS” value (Δ^1–28 L-PGDS [2]) was 3.1 ± 3.3%.

`CN(C)c1cccc2c(S(=O)(=O)NCCCCCCCCCCC(=O)O)cccc12` [DAUDA, 11-(dansylamino)undecanoic acid] showed a Kd (Δ^1–28 L-PGDS [3]) of 960 ± 80 nM.

Compound `O=S(=O)(O)c1cccc2cccc(Nc3ccccc3)c12` [ANS, 1-anilinonaphthalene-8-sulfonic acid] has a Kd (Δ^1–28 L-PGDS [3]) of 3400 ± 800 nM.

With `CCCCCCCC/C=C\CCCCCCCC(=O)O` [OLA, oleic acid] the Ki (Δ^1–28 L-PGDS [1]; [5]) was 1.8 ± 0.9 µM and the “Quenching (%), fluorescence reduction relative to vehicle-treated Δ^1–28 L-PGDS” value (Δ^1–28 L-PGDS [2]) was 15.1 ± 3.7%.

For `CCCCCC/C=C\CCCCCCCC(=O)O` [PLA, palmitoleic acid], the Ki (Δ^1–28 L-PGDS [1]; [5]) was 3.7 ± 0.5 µM and the “Quenching (%), fluorescence reduction relative to vehicle-treated Δ^1–28 L-PGDS” value (Δ^1–28 L-PGDS [2]) was 11.9 ± 2.3%.

With `CCCCC[C@H](O)/C=C/[C@H]1[C@H](O)CC(=O)[C@@H]1C/C=C\CCCC(=O)O` [PGE2, prostaglandin E2] the Ki (Δ^1–28 L-PGDS [1]; [5]) was 128 ± 16 µM and the “Quenching (%), fluorescence reduction relative to vehicle-treated Δ^1–28 L-PGDS” value (Δ^1–28 L-PGDS [2]) was 6.5 ± 1.5%.

In the case of `C=C(C)[C@@H]1CCC(C)=C[C@H]1c1c(O)cc(CCCCC)cc1O` [CBD, cannabidiol], the Ki (Δ^1–28 L-PGDS [1]; [5]) is reported as 77.9 ± 3.9 µM and the “Quenching (%), fluorescence reduction relative to vehicle-treated Δ^1–28 L-PGDS” value (Δ^1–28 L-PGDS [2]) is reported as 7.2 ± 2.1%.

For `CCCCCCC(CCCCCCCCCCC(=O)O)N(C)c1ccc([N+](=O)[O-])c2nonc12` (centres unmarked) [NBD-stearate, 12-N-methyl-(7-nitrobenz-2-oxa-1,3-diazo)aminostearic acid], the “Binding of fluorescent probe” value (Δ^1–28 L-PGDS [3]; L-PGDS 1 μM titrated with probe) was “did not exhibit appreciable binding”.

In the case of `O=C(O)C1[C@H](c2ccccc2)C(C(=O)Oc2cccc3ccccc23)[C@H]1c1ccccc1` (some centres unmarked) [SBFI-26], the Ki (Δ^1–28 L-PGDS [1]; [4]) is reported as 3 ± 0.5 µM and the “Quenching (%), fluorescence reduction relative to vehicle-treated Δ^1–28 L-PGDS” value (Δ^1–28 L-PGDS [2]) is reported as 33.3 ± 2.2%.

In the case of `CCCCC/C=C\C/C=C\C/C=C\C/C=C\CCCC(=O)OC(CO)CO` [2-AG, 2-arachidonoylglycerol], the “Binding to Δ^1–28 L-PGDS” value (Δ^1–28 L-PGDS [1]) is reported as “did not bind”, the Ki (Δ^1–28 L-PGDS [1]; [5]) is reported as > 200 µM and the “Quenching (%), fluorescence reduction relative to vehicle-treated Δ^1–28 L-PGDS” value (Δ^1–28 L-PGDS [2]) is reported as −0.8 ± 3.0%.

With `CCCCC[C@H](O)/C=C/[C@@H]1[C@@H](C/C=C\CCCC(=O)NCCO)[C@@H](O)C[C@H]1O` [Prostamide F2α] the Ki (Δ^1–28 L-PGDS [1]; [4]) was > 200 µM, the “Binding to Δ^1–28 L-PGDS” value (Δ^1–28 L-PGDS [1]) was “not found to bind with any appreciable affinity” and the “Quenching (%), fluorescence reduction relative to vehicle-treated Δ^1–28 L-PGDS” value (Δ^1–28 L-PGDS [2]) was 0.1 ± 2.6%.

In the case of “11-hydroxy-Δ^9-tetrahydrocannabinol [11-OH-THC]”, the Ki (Δ^1–28 L-PGDS [1]; [4]) is reported as 61 ± 14 µM, the Ki (Δ^1–28 L-PGDS [1]; DAUDA displacement) is reported as 61 ± 14 µM and the “Quenching (%), fluorescence reduction relative to vehicle-treated Δ^1–28 L-PGDS” value (Δ^1–28 L-PGDS [2]) is reported as 9.7 ± 1.3%.

In the case of `CCCCCc1cc(O)c2c(c1)OC(C)(C)[C@@H]1CCC(C(=O)O)=C[C@@H]21` [THC-COOH, 11-nor-9-carboxy-Δ^9-tetrahydrocannabinol], the Ki (Δ^1–28 L-PGDS [1]; [4]) is reported as 7.8 ± 1.7 µM, the Ki (Δ^1–28 L-PGDS [1]; DAUDA displacement) is reported as 7.8 ± 1.7 µM and the “Quenching (%), fluorescence reduction relative to vehicle-treated Δ^1–28 L-PGDS” value (Δ^1–28 L-PGDS [2]) is reported as 15.6 ± 1.3%.

For `CCCCCCC(C)(C)c1cc(O)c2c(c1)OC(C)(C)[C@@H]1CC=C(C(=O)O)C[C@@H]21` [AJA, ajulemic acid], the Ki (Δ^1–28 L-PGDS [1]; [5]) was 2.2 µM and 2.3 µM and the “Quenching (%), fluorescence reduction relative to vehicle-treated Δ^1–28 L-PGDS” value (Δ^1–28 L-PGDS [2]) was 21.9 ± 2.9%.

With `CCCCCCCC/C=C\CCCCCCCC(=O)NCCO` [OEA, oleoylethanolamide] the “Binding to Δ^1–28 L-PGDS” value (Δ^1–28 L-PGDS [1]) was “did not display any appreciable binding”, the Ki (Δ^1–28 L-PGDS [1]; [5]) was > 200 µM and the “Quenching (%), fluorescence reduction relative to vehicle-treated Δ^1–28 L-PGDS” value (Δ^1–28 L-PGDS [2]) was −0.9 ± 2.1%.

For `CC1=C(/C=C/C(C)=C/C=C/C(C)=C/C(=O)O)C(C)(C)CCC1` [all-trans retinoic acid], the Kd (L-PGDS) is listed as 290 nM and the “Quenching (%), fluorescence reduction relative to vehicle-treated Δ^1–28 L-PGDS” value (Δ^1–28 L-PGDS [2]) is listed as 71.1 ± 1.4%.

In the case of `CCCCC[C@H](O)/C=C/[C@@H]1[C@@H](C/C=C\CCCC(=O)O)[C@@H](O)C[C@H]1O` [PGF2α, prostaglandin F2α], the Ki (Δ^1–28 L-PGDS [1]; [5]) is reported as 81 ± 9 µM and the “Quenching (%), fluorescence reduction relative to vehicle-treated Δ^1–28 L-PGDS” value (Δ^1–28 L-PGDS [2]) is reported as 2.7 ± 1.7%.
